# A selection: hits, their analogues and other compounds. The true share with any hit is near 3.5%.
# ABHD4 inh – inhibits mouse alpha/beta hydrolase domain 4; 0.54% of 370,000 active; purified mABHD4, FP-Rh probe fluorescence polarization; inhibition, % at 8.92 µM; Q8VD66;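 active = inhibition exceeding the mean over every tested compound plus 3 SD, cut at about 30% in these data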;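 note: 0% = plate median of compound wells and 100% = S159A mutant with DMSO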
#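 Test system: mABHD4 protein | Buffer or medium: HEPES pH 7.0 buffer, 150 mM NaCl, 0.01% Pluronic F-127 | Probe or stimulus: FP-Rh fluorescent activity-based probe, added after compound pre-incubation | Timing: Pre-incubation 45 min, probe exposure 60 min, at 25 °C | Technique: Fluorescence polarization, excitation 525 nm, emission 598 nm, BODIPY TMR filters | Repeats: Single well per compound (singlicate)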
# SIAE inh – blocks human sialic acid acetylesterase | 0.69% of 370,000 active | SIAE FP-Rh probe binding, fluorescence polarization | inhibition, % at 9.66 µM | Q9HAT2;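 active = inhibition above a cutoff: mean of compounds within the control limits plus 3 SD of those, cut at about 17% in these data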;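 note: 0% = plate median of compound wells and 100% = probe without SIAE protein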
# TCR CD3 inh – human TCR-CD3 binding inhibition. AID 651800. 0.37% of 360,000 active. TAMRA-labeled TCR probe fluorescence, biochemical. inhibition, % at 9.4 µM; in the data active = inhibition above about 19%;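 note: recombinant mutant TCR 2C K166C tagged with TAMRA read by polarization; 0% = receptor in buffer alone and 100% = receptor with positive control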
# PRMT1 inh – blocks human protein arginine methyltransferase 1; Q99873; recombinant PRMT1, activity-based probe fluorescence polarization; inhibition, % at 2.79 µM; 1.3% of 370,000 active; AID 652257;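 active = inhibition above about 21% made by adding two undisclosed values, limit read from the data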
# rCAG binder – molecules binding r(CAG) RNA repeats. r(CAG) RNA repeat, TO-PRO-1 dye displacement fluorescence. inhibition, % at 3 µM. 1.3% of 370,000 active;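 active = inhibition above the plate cutoff, the mean of all test compounds on that plate plus 3 SD, cut at about 35% in these data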;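 note: 0% = DMSO alone and 100% = 100 µM mitoxantrone as full dye displacement; higher means more dye released from RNA so lower well fluorescence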
# HTRA1 inhibitor – HTRA1 (human) protease inhibition | Q92743 | recombinant HTRA1, FP-rhodamine activity-based probe, fluorescence polarization | inhibition, % at 5.96 µM | 0.5% of 340,000 active; in the data active = inhibition above about 36%;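 note: 0% = enzyme with DMSO and 100% = wells lacking enzyme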
# Target sequence (Q92743 whole entry, looked up): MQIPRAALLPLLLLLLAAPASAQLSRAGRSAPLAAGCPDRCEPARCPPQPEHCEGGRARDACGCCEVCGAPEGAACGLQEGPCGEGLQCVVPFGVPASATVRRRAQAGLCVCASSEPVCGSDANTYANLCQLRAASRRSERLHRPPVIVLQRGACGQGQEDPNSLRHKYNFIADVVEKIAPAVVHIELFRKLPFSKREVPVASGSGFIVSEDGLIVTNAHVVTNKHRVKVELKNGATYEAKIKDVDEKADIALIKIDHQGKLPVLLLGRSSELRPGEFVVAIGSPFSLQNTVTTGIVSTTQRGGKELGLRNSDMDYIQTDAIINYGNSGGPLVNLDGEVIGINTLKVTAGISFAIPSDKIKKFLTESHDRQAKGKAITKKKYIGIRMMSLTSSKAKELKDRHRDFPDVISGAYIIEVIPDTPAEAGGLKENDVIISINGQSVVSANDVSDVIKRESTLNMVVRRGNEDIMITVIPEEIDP
# rCAG binder conf – r(CAG) RNA repeat binding, confirmation | inhibition, % at 3 µM | 70% of 4,300 active | shares compounds with rCAG binder | TO-PRO-1 dye displacement fluorescence;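 active = inhibition above a per-plate cutoff, the mean inhibition of sample wells plus 3 SD, cut at about 35% in these data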;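 note: loss of TO-PRO-1 fluorescence as compound displaces dye from 1x1 AA loop RNA; 0% = DMSO only wells and 100% = 100 µM mitoxantrone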
# dCAG dye counter – DNA CAG dye complex inhibition counter-screen | 94% of 4,300 active | d(CAG) DNA oligo TO-PRO-1 dye displacement, fluorescence | inhibition, % at 3 µM | shares compounds with rCAG binder;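 active = inhibition above its plate's cutoff, the mean test-well inhibition plus 3 SD, cut at about 4.8% in these data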;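 note: 0% = DNA dye mix with DMSO and 100% = 100 µM mitoxantrone; hits displace the dye from DNA and so lower well fluorescence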
# DNA CAG DR – disrupts DNA CAG TO-PRO-1 complex in dose response; shares compounds with rCAG binder; DNA CAG/GTC duplex TO-PRO-1 dye displacement fluorescence; IC50, µM; 20% of 250 active; in the data active = IC50 below about 10 µM
# * hit, by the source's call; x = not tested or not shown.
SMILES,ABHD4 inh,SIAE inh,TCR CD3 inh,PRMT1 inh,rCAG binder,HTRA1 inhibitor,rCAG binder conf,dCAG dye counter,others
CN1CCN(C2Cc3ccc(F)cc3Sc3cc(F)c(Cl)cc32)CC1 (stereo not drawn),11.0,-4.8,-1.0,-1.6,2.8,-14.2,x,x,
Cc1nn(-c2ccc(F)cc2)c(Cl)c1/C=C(/CC(=O)O)c1nc2ccccc2s1,-10.3,1.2,2.1,-2.3,50.9*,-11.8,42.8*,12.8*,
N#Cc1c(N2C(=O)Nc3ccccc3N2O)sc2c1CCCCCC2,8.7,-1.9,-6.4,7.2,44.7*,5.5,33.8,11.0*,
O=C(CN1C(=O)S/C(=C\c2cccs2)C1=O)Nc1ccc(C(=O)O)c(O)c1,-28.6,8.1,14.1,8.4,67.0*,-18.0,40.0*,10.2*,
COc1ccc(-c2csc(/C(C#N)=C(\O)CSc3nccn3C)n2)cc1OC,8.0,-7.6,1.4,-1.4,38.3*,-1.5,59.0*,22.2*,
CCc1nnc(NS(=O)(=O)c2ccc(NC(=O)Nc3ccc(OC)cc3)cc2)s1,7.2,-3.0,-0.2,-4.8,54.1*,-1.0,25.4,6.9*,
Cc1ccccc1S(=O)(=O)NC(=O)C1(C)CCN1C(=O)C1(c2ccc(Cl)cc2)CCC1 (stereo not drawn),-5.1,-0.1,1.3,-2.2,47.6*,x,36.7*,8.8*,
COc1ccc(OC)c(/C=C2\SC(=S)N(NS(=O)(=O)c3ccc(C)cc3)C2=O)c1,-4.7,-5.9,1.9,3.0,84.4*,-53.8,87.4*,51.8*,
CN(C)[C@@H]1CCN(c2cccc3c2S(=O)(=O)N2CC[C@@H](C2)O3)C1,7.3,6.5,x,0.3,2.6,x,x,x,
NNC(=O)c1cc2ccccc2cc1NS(=O)(=O)c1ccccc1,-14.5,-33.2,-0.1,0.7,53.9*,-4.8,13.6,5.0*,
COc1ccc(C2C(C(=O)Nc3cc(OC)c(OC)c(OC)c3)CCC(=O)N2c2ccc(OC)cc2)cc1 (stereo not drawn),1.9,6.6,x,-0.4,3.2,x,x,x,
CN1C(=O)CC(Sc2ccccc2C(=O)O)C1=O (stereo not drawn),-6.1,-3.9,-0.7,6.9,-2.9,4.4,x,x,
COc1ccc(CN2C(=O)CSCCC2(C)c2nnnn2-c2c(C)cccc2C)cc1 (stereo not drawn),6.5,2.8,x,3.1,3.2,x,x,x,
CCOC(=O)CC[C@@]1(C(=O)OCC)C[C@@H](CC(=O)N2CCOCC2)C(=O)N2CCCC=C21,5.6,4.2,x,-1.9,0.2,x,x,x,
O=C(Nc1ccccc1C(=O)O)c1cc(S(=O)(=O)NCc2ccccc2)ccc1Cl,-7.9,-2.5,1.0,-2.9,49.0*,-5.6,39.4*,6.5*,
CCCC[C@H]1C2CC(OC(=O)Nc3ccc4c(c3)OCO4)C(C2)[C@H]2CCCCN21 (stereo partly drawn),0.6,7.8,x,2.1,-2.5,x,x,x,
Cc1ccc(S(=O)(=O)N2[C@@H](c3ccccc3F)C(C(=O)O)=CC[C@H]2c2ccc3c(c2)OCO3)cc1,12.7,4.3,-9.2,2.4,46.5*,-8.4,40.5*,10.5*,
CCCCCCCCCCOC(=O)Cn1c(COc2ccccc2C)[n+](C)c2ccccc21,x,x,x,x,x,32.0,x,x,
COC(=O)[C@H](Cc1ccccc1)N(Cc1cn(Cc2ccccc2)nn1)S(=O)(=O)c1ccccc1Br,-9.1,-6.8,x,2.2,6.6,x,x,x,
O=C(O)c1ccc(COc2ccccc2/C=C2\NC(=O)N(Cc3ccccc3)C2=O)cc1,-2.6,-2.7,-0.5,-0.1,42.7*,-7.8,45.6*,10.6*,
COc1ccc(C2C(C(=O)Nc3ccc(F)cc3)CCC(=O)N2c2ccc(OC)cc2)cc1 (stereo not drawn),6.8,-1.0,x,1.3,3.6,x,x,x,
CCOC(=O)C1=C(CC)Nc2ccccc2N/C1=N\S(=O)(=O)c1cc(Br)ccc1Br,-41.6,2.8,3.1,0.2,63.1*,x,59.0*,21.2*,
O=C(O)c1ccc(COc2ccccc2Cl)cc1,-2.9,-2.2,3.7,-1.6,3.2,4.5,x,x,
COc1ccc(-c2cc(-c3ccccc3O)[nH]n2)cc1,-21.5,-20.3,9.0,1.0,9.9,-44.4,x,x,
CCOC(=O)C1=C(CC)Nc2ccccc2N/C1=N\S(=O)(=O)c1ccc2ccccc2c1,-14.2,-7.2,2.0,2.4,36.0*,-7.9,41.4*,11.7*,
SMILES,ABHD4 inh,SIAE inh,TCR CD3 inh,PRMT1 inh,rCAG binder,HTRA1 inhibitor,rCAG binder conf,dCAG dye counter,others
CCN=C1S/C(=C\c2cn(C(C)=O)nc2-c2ccccc2)C(=O)N1CC,-3.7,-8.0,5.0,-2.5,2.2,-33.1,x,x,
N=C1/C(=C\c2ccc(OC(=O)c3ccccc3Cl)cc2)C(=O)N=C2SC(N3CCOCC3)=NN12,9.2,-0.6,1.5,2.9,37.0*,-15.9,63.2*,26.5*,
COc1ccc(Cl)cc1C(=O)Nc1ccc(S(N)(=O)=O)cc1,2.1,-0.7,-0.5,2.5,1.9,-10.9,x,x,
Cc1cc(NC(=S)N(Cc2cccc(Br)c2)CC2CCC(C(=O)O)CC2)ccc1Cl (stereo not drawn),-56.4,-1.2,-0.7,-2.7,46.3*,-35.6,63.7*,24.5*,
C=CC[C@H]1c2ccccc2[C@H]2N3N=Cc4ccccc4[C@H]3[C@H](CCc3ccccc3)C(=O)N2N1C(=O)c1ccccc1,-11.1,-5.5,x,-1.0,10.7,x,x,x,
COc1ccc(OC)c(S(=O)(=O)N2CCCC(C(=O)Nc3c(C)n(C)n(-c4ccccc4)c3=O)C2)c1 (stereo not drawn),0.1,-1.7,x,-4.9,-1.9,x,x,x,
O=C(O)c1ccc(N2N=C(c3ccccc3)CC2c2ccccc2)cc1 (stereo not drawn),27.6,7.8,9.4,-1.0,43.8*,-10.8,46.9*,12.4*,
O=C(c1cscn1)N1CCC(Oc2cccnc2)CC1,1.5,-0.5,x,0.0,2.5,x,x,x,
CC(c1ccccc1)n1cc(C(=O)N2CCCC2)nn1 (stereo not drawn),3.1,-1.6,x,0.3,-1.3,x,x,x,
CCCCNC(=O)CCC(=O)Nc1ccc2nc(N3CCCCC3)cc(C)c2c1,0.2,-1.9,1.7,-1.2,-8.1,1.6,x,x,
CCCc1cc(=O)[nH]c(SCC(=O)Nc2nc(-c3ccccc3)cs2)n1,0.1,3.1,3.9,3.5,44.5*,-54.7,56.2*,19.4*,
CCOc1ccc(-n2c(=S)sc3c(=O)[nH]c(SCC(=O)C(C)(C)C)nc32)cc1,-0.7,-5.4,7.7,-3.1,37.2*,-18.1,66.2*,30.1*,
Cc1ccc(S(=O)(=O)N(CC(=O)Nc2ccccc2C(=O)O)c2ccc(Cl)cc2)cc1,-18.2,-2.4,1.9,-3.4,61.6*,-19.1,58.4*,17.9*,

# Compound activity (PubChem)
